What was measured:
[1] = biological target: Tyrosine-protein kinase ABL1 (Homo sapiens) (UniProt P00519); test: Binding affinity to wild-type human phosphorylated ABL1 (S229 to K512 residues) expressed in HEK293 cells at 1 uM by Kinomescan method relative to control; type: cell-based
[2] = system: Tyrosine-protein kinase ABL1 (Homo sapiens), P00519 [T315I]; test: Binding affinity to human phosphorylated ABL1 T315I mutant (S229 to K512 residues) expressed in HEK293 cells at 1 uM by Kinomescan method relative to control; type: cell-based
[3] = biological target: ALK tyrosine kinase receptor (Homo sapiens) (UniProt Q9UM73); test: Binding affinity to wild-type human partial length ALK (I1088 to E1409 residues) expressed in HEK293 cells at 1 uM by Kinomescan method relative to control; type: cell-based
[4] = biological target: Tyrosine-protein kinase BTK (Homo sapiens) (UniProt Q06187); test: Binding affinity to wild-type human full length BTK (M1 to S659 residues) expressed in HEK293 cells at 1 uM by Kinomescan method relative to control; type: cell-based
[5] = biological target: Dual specificity protein kinase CLK3 (Homo sapiens) (UniProt P49761); test: Binding affinity to wild-type human full length CLK3 (M1 to R490 residues) expressed in Escherichia coli BL21 at 1 uM by Kinomescan method relative to control
Summary of the method: (§1)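 Run as one kinome-wide competition binding panel with each compound at a single fixed concentration. Results were plotted as a kinome-wide selectivity map.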

[6] = biological target: Serine/threonine-protein kinase DCLK2 (Homo sapiens) (UniProt Q8N568); test: Binding affinity to wild-type human partial length DCAMKL2 (K273 to V664 residues) expressed in Escherichia coli BL21 at 1 uM by Kinomescan method relative to control
[7] = biological target: Ephrin type-B receptor 6 (Homo sapiens) (UniProt O15197); test: Binding affinity to wild-type human partial length EPHB6 (Q634 to P948 residues) expressed in HEK293 cells at 1 uM by Kinomescan method relative to control; type: cell-based
[8] = biological target: Mitogen-activated protein kinase 7 (Homo sapiens) (UniProt Q13164); test: Binding affinity to wild-type human partial length ERK5 (M1 to A409 residues) expressed in Escherichia coli BL21 at 1 uM by Kinomescan method relative to control
[9] = biological target: Fibroblast growth factor receptor 4 (Homo sapiens) (UniProt P22455); test: Binding affinity to wild-type human partial length FGFR4 (G402 to E713 residues) expressed in Escherichia coli BL21 at 1 uM by Kinomescan method relative to control
[10] = biological target: Serine/threonine-protein kinase haspin (Homo sapiens) (UniProt Q8TF76); test: Binding affinity to wild-type human partial length HASPIN (I452 to K798 residues) expressed in HEK293 cells at 1 uM by Kinomescan method relative to control; type: cell-based
[11] = biological target: Insulin-like growth factor 1 receptor (Homo sapiens) (UniProt P08069); test: Binding affinity to wild-type human partial length IGF1R (L972 to D1294 residues) expressed in Escherichia coli BL21 at 1 uM by Kinomescan method relative to control
[12] = biological target: Interleukin-1 receptor-associated kinase 1 (Homo sapiens) (UniProt P51617); test: Binding affinity to wild-type human partial length IRAK1 (R194 to S712 residues) expressed in HEK293 cells at 1 uM by Kinomescan method relative to control; type: cell-based
[13] = biological target: Mitogen-activated protein kinase 10 (Homo sapiens) (UniProt P53779); test: Binding affinity to wild-type human partial length JNK3 (V28 to Q422 residues) expressed in HEK293 cells at 1 uM by Kinomescan method relative to control; type: cell-based
[14] = biological target: MAP kinase-activated protein kinase 5 (Homo sapiens) (UniProt Q8IW41); test: Binding affinity to wild-type human partial length MAPKAPK5 (M1 to D322 residues) expressed in HEK293 cells at 1 uM by Kinomescan method relative to control; type: cell-based
[15] = biological target: Dual specificity mitogen-activated protein kinase kinase 2 (Homo sapiens) (UniProt P36507); test: Binding affinity to wild-type human full length MEK2 (M1 to V400 residues) expressed in HEK293 cells at 1 uM by Kinomescan method relative to control; type: cell-based; summary of the method: as §1
[16] = biological target: Mitogen-activated protein kinase kinase kinase 10 (Homo sapiens) (UniProt Q02779); test: Binding affinity to wild-type human partial length MLK2 (V52 to W380 residues) expressed in Escherichia coli BL21 at 1 uM by Kinomescan method relative to control
[17] = biological target: Myosin light chain kinase, smooth muscle (Homo sapiens) (UniProt Q15746); test: Binding affinity to wild-type human full length MYLK (M854 to E1845 residues) expressed in HEK293 cells at 1 uM by Kinomescan method relative to control; type: cell-based; summary of the method: as §1
[18] = system: Phosphatidylinositol 4,5-bisphosphate 3-kinase catalytic subunit alpha isoform (Homo sapiens), P42336 [C420R]; test: Binding affinity to human partial length PIK3CA C420R mutant (R108 to N1068 residues) expressed in HEK293 cells at 1 uM by Kinomescan method relative to control; type: cell-based
[19] = system: Phosphatidylinositol 4,5-bisphosphate 3-kinase catalytic subunit alpha isoform (Homo sapiens), P42336 [E545K]; test: Binding affinity to human partial length PIK3CA E545K mutant (R108 to N1068 residues) expressed in HEK293 cells at 1 uM by Kinomescan method relative to control; type: cell-based
[20] = biological target: Phosphatidylinositol 5-phosphate 4-kinase type-2 beta (Homo sapiens) (UniProt P78356); test: Binding affinity to wild-type human full length PIP5K2B (M1 to T416 residues) expressed in Escherichia coli BL21 at 1 uM by Kinomescan method relative to control
Summary of the method: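 Kinome-wide competition binding panel run by an outside provider, with each compound tested at a single concentration. Activity is read against the kinase panel.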

[21] = biological target: Ribosomal protein S6 kinase beta-1 (Homo sapiens) (UniProt P23443); test: Binding affinity to wild-type human partial length S6K1 (M1 to S421 residues) expressed in HEK293 cells at 1 uM by Kinomescan method relative to control; type: cell-based
[22] = biological target: Serine/threonine-protein kinase SBK1 (Homo sapiens) (UniProt Q52WX2); test: Binding affinity to wild-type human partial length SBK1 (P23 to P348 residues) expressed in HEK293 cells at 1 uM by Kinomescan method relative to control; type: cell-based
[23] = biological target: Angiopoietin-1 receptor (Homo sapiens) (UniProt Q02763); test: Binding affinity to wild-type human partial length TIE2 (N804 to T1112 residues) expressed in Escherichia coli BL21 at 1 uM by Kinomescan method relative to control
[24] = biological target: High affinity nerve growth factor receptor (Homo sapiens) (UniProt P04629); test: Binding affinity to wild-type human partial length TRKA (G475 to G790 residues) expressed in HEK293 cells at 1 uM by Kinomescan method relative to control; type: cell-based
[25] = biological target: Serine/threonine-protein kinase ULK2 (Homo sapiens) (UniProt Q8IYT8); test: Binding affinity to wild-type human partial length ULK2 (M1 to S301 residues) expressed in HEK293 cells at 1 uM by Kinomescan method relative to control; type: cell-based

Sequence of Phosphatidylinositol 4,5-bisphosphate 3-kinase catalytic subunit alpha isoform (Homo sapiens), P42336 [C420R] (P42336 whole entry C420R, the tested form may be a part, canonical isoform): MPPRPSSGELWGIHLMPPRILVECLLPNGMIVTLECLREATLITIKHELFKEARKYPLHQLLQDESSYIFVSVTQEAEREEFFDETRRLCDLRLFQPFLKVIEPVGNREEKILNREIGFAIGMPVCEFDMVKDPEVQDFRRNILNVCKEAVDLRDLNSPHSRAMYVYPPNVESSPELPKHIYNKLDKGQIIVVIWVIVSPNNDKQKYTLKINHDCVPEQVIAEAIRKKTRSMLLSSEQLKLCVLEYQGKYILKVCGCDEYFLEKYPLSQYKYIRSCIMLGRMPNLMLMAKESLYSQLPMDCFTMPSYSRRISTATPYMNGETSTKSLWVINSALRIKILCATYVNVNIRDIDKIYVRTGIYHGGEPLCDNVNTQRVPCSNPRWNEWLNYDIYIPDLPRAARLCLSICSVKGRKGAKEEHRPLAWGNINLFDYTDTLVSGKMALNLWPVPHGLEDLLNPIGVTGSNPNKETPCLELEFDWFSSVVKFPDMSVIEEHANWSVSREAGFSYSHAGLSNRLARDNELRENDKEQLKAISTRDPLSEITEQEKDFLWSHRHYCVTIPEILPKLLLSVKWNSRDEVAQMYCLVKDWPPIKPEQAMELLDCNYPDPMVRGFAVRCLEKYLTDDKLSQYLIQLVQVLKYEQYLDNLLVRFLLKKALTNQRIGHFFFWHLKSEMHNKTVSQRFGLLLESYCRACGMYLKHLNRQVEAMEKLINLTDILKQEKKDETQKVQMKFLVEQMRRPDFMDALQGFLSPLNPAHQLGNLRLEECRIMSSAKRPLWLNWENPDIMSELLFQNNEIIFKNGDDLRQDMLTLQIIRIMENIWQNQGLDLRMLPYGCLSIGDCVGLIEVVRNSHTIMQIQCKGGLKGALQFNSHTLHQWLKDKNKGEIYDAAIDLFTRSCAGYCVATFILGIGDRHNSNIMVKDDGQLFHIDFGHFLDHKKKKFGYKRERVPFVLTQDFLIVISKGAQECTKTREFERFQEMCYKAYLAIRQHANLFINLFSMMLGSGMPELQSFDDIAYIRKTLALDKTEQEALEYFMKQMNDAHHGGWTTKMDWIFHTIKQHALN
Sequence of Myosin light chain kinase, smooth muscle (Homo sapiens) (Q15746 whole entry, the tested form may be a part, canonical isoform): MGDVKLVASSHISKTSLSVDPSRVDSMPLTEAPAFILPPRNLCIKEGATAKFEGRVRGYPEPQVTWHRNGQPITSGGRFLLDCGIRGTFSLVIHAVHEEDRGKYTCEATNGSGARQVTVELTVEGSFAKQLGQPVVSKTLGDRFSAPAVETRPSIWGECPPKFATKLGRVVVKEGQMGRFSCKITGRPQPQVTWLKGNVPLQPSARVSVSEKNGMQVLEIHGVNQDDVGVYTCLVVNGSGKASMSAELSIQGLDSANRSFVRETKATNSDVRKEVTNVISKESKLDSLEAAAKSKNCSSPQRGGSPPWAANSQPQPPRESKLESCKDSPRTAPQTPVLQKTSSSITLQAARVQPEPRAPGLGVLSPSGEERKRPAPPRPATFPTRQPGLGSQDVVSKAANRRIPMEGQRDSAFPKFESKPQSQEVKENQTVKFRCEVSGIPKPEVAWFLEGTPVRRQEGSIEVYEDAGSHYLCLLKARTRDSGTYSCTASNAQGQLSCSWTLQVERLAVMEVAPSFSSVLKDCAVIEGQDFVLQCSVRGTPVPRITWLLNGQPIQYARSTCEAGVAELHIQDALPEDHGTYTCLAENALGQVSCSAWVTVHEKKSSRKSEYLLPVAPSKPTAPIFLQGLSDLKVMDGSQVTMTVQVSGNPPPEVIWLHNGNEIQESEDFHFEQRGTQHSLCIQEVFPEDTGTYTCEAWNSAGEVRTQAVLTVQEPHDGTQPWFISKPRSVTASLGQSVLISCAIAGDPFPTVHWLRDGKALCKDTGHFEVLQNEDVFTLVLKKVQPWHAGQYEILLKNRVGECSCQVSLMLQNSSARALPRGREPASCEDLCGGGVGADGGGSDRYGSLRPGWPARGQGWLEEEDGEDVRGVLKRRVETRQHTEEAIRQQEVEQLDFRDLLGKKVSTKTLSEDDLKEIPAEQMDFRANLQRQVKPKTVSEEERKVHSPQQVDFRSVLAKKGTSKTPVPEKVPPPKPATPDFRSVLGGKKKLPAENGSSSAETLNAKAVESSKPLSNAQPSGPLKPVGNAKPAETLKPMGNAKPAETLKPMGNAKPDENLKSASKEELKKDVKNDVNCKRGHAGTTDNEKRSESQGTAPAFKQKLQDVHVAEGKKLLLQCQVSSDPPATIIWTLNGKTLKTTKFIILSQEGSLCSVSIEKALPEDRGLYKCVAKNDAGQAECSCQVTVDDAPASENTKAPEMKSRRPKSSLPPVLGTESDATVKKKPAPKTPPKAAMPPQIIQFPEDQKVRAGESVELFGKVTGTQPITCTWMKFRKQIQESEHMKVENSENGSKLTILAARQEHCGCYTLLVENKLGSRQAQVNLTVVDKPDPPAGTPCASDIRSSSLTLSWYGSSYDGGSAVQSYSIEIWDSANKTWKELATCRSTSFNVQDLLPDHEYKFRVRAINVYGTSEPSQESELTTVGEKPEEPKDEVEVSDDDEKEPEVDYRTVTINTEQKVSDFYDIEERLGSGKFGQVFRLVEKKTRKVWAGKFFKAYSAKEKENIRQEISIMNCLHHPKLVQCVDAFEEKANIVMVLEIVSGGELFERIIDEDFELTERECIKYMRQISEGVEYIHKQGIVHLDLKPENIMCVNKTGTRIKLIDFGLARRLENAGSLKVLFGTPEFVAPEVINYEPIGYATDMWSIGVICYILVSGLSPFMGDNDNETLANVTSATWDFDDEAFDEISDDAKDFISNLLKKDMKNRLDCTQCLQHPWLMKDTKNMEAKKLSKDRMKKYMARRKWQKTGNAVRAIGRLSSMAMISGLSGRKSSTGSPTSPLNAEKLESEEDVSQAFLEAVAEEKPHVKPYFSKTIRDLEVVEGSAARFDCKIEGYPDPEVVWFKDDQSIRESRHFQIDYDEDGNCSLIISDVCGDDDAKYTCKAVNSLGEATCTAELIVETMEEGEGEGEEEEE
Sequence of Phosphatidylinositol 4,5-bisphosphate 3-kinase catalytic subunit alpha isoform (Homo sapiens), P42336 [E545K] (P42336 whole entry E545K, the tested form may be a part, canonical isoform): as the sequence (P42336 whole entry C420R, the tested form may be a part, canonical isoform) above, with R420C, E545K counted along it
Sequence of Dual specificity protein kinase CLK3 (Homo sapiens) (P49761 whole entry, looked up, the tested form may be a part): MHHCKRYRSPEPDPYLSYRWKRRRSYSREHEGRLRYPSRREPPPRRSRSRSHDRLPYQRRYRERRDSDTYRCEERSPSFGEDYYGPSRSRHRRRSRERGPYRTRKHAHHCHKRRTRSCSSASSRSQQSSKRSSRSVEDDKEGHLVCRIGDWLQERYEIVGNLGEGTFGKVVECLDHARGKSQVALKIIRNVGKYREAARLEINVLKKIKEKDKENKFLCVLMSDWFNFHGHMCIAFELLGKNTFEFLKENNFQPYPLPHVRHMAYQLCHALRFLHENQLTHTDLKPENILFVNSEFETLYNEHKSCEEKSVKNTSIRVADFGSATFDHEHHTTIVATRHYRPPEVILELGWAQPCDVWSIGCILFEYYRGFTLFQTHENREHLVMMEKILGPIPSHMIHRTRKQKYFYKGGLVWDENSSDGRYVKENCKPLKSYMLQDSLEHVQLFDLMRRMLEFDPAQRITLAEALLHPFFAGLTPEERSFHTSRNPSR
Sequence of Serine/threonine-protein kinase SBK1 (Homo sapiens) (Q52WX2 whole entry, the tested form may be a part): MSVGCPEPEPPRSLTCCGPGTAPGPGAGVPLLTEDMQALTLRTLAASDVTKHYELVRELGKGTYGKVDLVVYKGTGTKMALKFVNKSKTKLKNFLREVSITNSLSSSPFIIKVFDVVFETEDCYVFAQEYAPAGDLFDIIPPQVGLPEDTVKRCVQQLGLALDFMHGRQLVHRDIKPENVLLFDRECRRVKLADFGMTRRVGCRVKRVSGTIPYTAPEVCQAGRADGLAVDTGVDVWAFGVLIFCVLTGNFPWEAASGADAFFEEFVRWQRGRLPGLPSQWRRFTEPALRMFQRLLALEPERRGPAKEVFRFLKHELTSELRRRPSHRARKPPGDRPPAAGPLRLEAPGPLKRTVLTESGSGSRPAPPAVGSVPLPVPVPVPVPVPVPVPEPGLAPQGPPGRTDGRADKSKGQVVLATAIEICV

Row | Structure (SMILES) | Activity [1] [%] | Activity [2] [%] | Activity [3] [%] | Activity [4] [%] | Activity [5] [%] | Activity [6] [%] | Activity [7] [%] | Activity [8] [%] | Activity [9] [%] | Activity [10] [%] | Activity [11] [%] | Activity [12] [%] | Activity [13] [%] | Activity [14] [%] | Activity [15] [%] | Activity [16] [%] | Activity [17] [%] | Activity [18] [%] | Activity [19] [%] | Activity [20] [%] | other results
1 | CCC(=O)Nc1ccc(C(=O)Nc2ccc(Nc3ncc4c(n3)N(C)c3ccc(C)cc3C(=O)N4C)cc2)cc1 | 90 | 100 | 83 | 100 | 91 | 81 | 77 | 97 | 97 | 100 | 84 | 90 | 92 | 55 | 72 | 74 | 78 | 89 | 76 | 94 | Activity [21]: 100%; Activity [22]: 93%; Activity [23]: 54%; Activity [24]: 78%; Activity [25]: 82%
2 | C=CC(=O)Nc1ccc(C(=O)Nc2ccc(Nc3ncc4c(n3)N(C)c3ccc(C)cc3C(=O)N4C)cc2)cc1 | 94 | 99 | 100 | 94 | 89 | 78 | 96 | 86 | 74 | 100 | 100 | 95 | 100 | 99 | 86 | 82 | 89 | 58 | 72 | 83 | Activity [21]: 91%; Activity [22]: 100%; Activity [23]: 88%; Activity [24]: 79%; Activity [25]: 94%
